# Activity calls are given as the source filed them. The calls are words filed in the database; no cut-off is given here.
# Columns and labels:
# MDCK [1] = assay: Inhibition of PKC/p38MAPK-mediated nuclear-cytoplasmic viral nucleoprotein export in dog MDCK cells infected with Influenza virus A/Puerto Rico/8/34 H1N1 assessed as increase in nucleoprotein level in nucleus measured at 8 hrs post-infection by Western blot analysis; format: cell-based; conditions: Canis lupus familiaris
# How it was run: (§1)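 Cytosolic and nuclear extracts from treated and untreated infected MDCK cells were run on SDS-PAGE and immunoblotted with anti-NP antibodies. Blots were stripped and reprobed for α-tubulin (cytosol) or lamin A/C (nucleus). Densitometry is given as the NP/tubulin or NP/lamin ratio; one representative experiment of three.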
# Influenza A virus [2] = assay: Antiviral activity against Influenza virus A/Puerto Rico/8/34 H1N1 infected in dog MDCK cells incubated for 1 hr post-infection followed by compound washout by hemagglutininating unit assay; format: functional, organism-based; conditions: A/Puerto Rico/8/1934(H1N1)
# MDCK [3] = assay: Restoration of GSH level in dog MDCK cells infected with Influenza virus A/Puerto Rico/8/34 H1N1 assessed as impairment of viral protein localization on plasma membrane measured at 24 hrs post-infection by immunofluorescence assay; format: functional, cell-based; conditions: Canis lupus familiaris
# Influenza A virus [4] = assay: Antiviral activity against Influenza virus A/Puerto Rico/8/34 H1N1 infected in dog MDCK cells incubated at 6 hrs post-infection measured after 24 hrs by hemagglutininating unit assay relative to control; format: functional, organism-based; conditions: A/Puerto Rico/8/1934(H1N1)
# How it was run: (§2)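 Treatment of PR8-infected MDCK cells started at 2, 4, 6 or 8 h p.i. and compound stayed in the medium through 24 h p.i. Virus yield in the supernatant was read by HAU at 24 h p.i. as a percentage of DMSO-treated control infected cells. Means of two experiments, each in duplicate.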
# [5] = molecular target: T1, Protein kinase C (PKC) (Homo sapiens) (UniProt O94806+P41743+P17252+P05129+Q05655+P05771+Q05513+Q02156+P24723+Q15139+Q04759); assay: Inhibition of PKC-mediated ERK1 phosphorylation in human NCI-H292 cells infected with Influenza virus A/Puerto Rico/8/34 H1N1 measured at 6 hrs post-infection by immunoblotting analysis; format: cell-based
# How it was run: (§3)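 NCI-H292 cells, mock- or PR8-infected at 1 M.O.I., were treated and lysed 6 h p.i. Lysates were run on 10% SDS–PAGE and blotted with rabbit anti-phospho-PKD, -ERK1/2, -p38MAPK or -JNK antibodies. Membranes were then stripped and reprobed for the corresponding total proteins.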
# MDCK [6] = assay: Cytotoxicity against dog MDCK cells assessed as morphological alterations incubated for 24 hrs followed by compound wash out measured after 24 hrs by microscopic analysis; format: cell-based, Canis lupus familiaris
# How it was run: (§4)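 Confluent MDCK monolayers plated at 2×10^5/ml were treated after 24 h with compound at 5–40 μg/ml and incubated a further 24 h. Assessed by microscopic examination of morphology, Trypan blue exclusion for viability, and cell counts for multiplication rate.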
# MDCK [7] = assay: Cytotoxicity against dog MDCK cells assessed as loss of cell viability incubated for 24 hrs followed by compound wash out measured after 24 hrs by trypan blue exclusion assay; format: cell-based, Canis lupus familiaris; how it was run: as §4
# [8] = molecular target: T1, Protein kinase C (PKC) (Homo sapiens); assay: Inhibition of PKC-mediated ERK2 phosphorylation in human NCI-H292 cells infected with Influenza virus A/Puerto Rico/8/34 H1N1 measured at 6 hrs post-infection by immunoblotting analysis; format: cell-based; how it was run: as §3
# Influenza A virus [9] = assay: Antiviral activity against Influenza virus A/Puerto Rico/8/34 H1N1 infected in dog MDCK cells incubated at 4 hrs post-infection measured after 24 hrs by hemagglutininating unit assay relative to control; format: functional, A/Puerto Rico/8/1934(H1N1); how it was run: as §2
# [10] = molecular target: T1, Protein kinase C (PKC) (Homo sapiens); assay: Inhibition of PKC-mediated PKD phosphorylation in human NCI-H292 cells infected with Influenza virus A/Puerto Rico/8/34 H1N1 measured at 6 hrs post-infection by immunoblotting analysis; format: cell-based; how it was run: as §3
# Influenza A virus [11] = assay: Antiviral activity against Influenza virus A/Puerto Rico/8/34 H1N1 infected in dog MDCK cells incubated at 8 hrs post-infection measured after 24 hrs by hemagglutininating unit assay relative to control; format: functional, organism-based; conditions: A/Puerto Rico/8/1934(H1N1); how it was run: as §2
# MDCK [12] = assay: Inhibition of PKC/p38MAPK-mediated nuclear-cytoplasmic viral nucleoprotein export in dog MDCK cells infected with Influenza virus A/Puerto Rico/8/34 H1N1 assessed as decrease in nucleoprotein level in cytoplasm measured at 8 hrs post-infection by Western blot analysis; format: cell-based; conditions: Canis lupus familiaris; how it was run: as §1
# MDCK [13] = assay: Restoration of GSH level in dog MDCK cells infected with Influenza virus A/Puerto Rico/8/34 H1N1 assessed as viral protein localization on peri-nuclear zone measured at 24 hrs post-infection by immunofluorescence assay; format: functional, cell-based; conditions: Canis lupus familiaris
# [14] = molecular target: T1, Protein kinase C (PKC) (Homo sapiens); assay: Inhibition of PKC-mediated p38MAPK phosphorylation in human NCI-H292 cells infected with Influenza virus A/Puerto Rico/8/34 H1N1 measured at 6 hrs post-infection by immunoblotting analysis; format: cell-based; how it was run: as §3
# Influenza A virus [15] = assay: Antiviral activity against Influenza virus A/Puerto Rico/8/34 H1N1 infected in dog MDCK cells incubated at 1 hr post-infection measured after 24 hrs by hemagglutininating unit assay; format: functional, organism-based; conditions: A/Puerto Rico/8/1934(H1N1)
# How it was run: (§5)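 MDCK cells infected with PR8; 1 h after adsorption they were washed, and compound (5–20 μg/ml) or DMSO was added and kept on throughout. Virus released into the supernatant was titrated by HAU assay 24 h p.i. Yield is a percentage of control infected cells given 0.02% DMSO. Means of four experiments, each in duplicate.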
# Influenza A virus [16] = assay: Antiviral activity against Influenza virus A/Puerto Rico/8/34 H1N1 infected in dog MDCK cells assessed as inhibition of viral replication at 20 ug/mL incubated at 1 hr post-infection measured after 24 hrs by hemagglutininating unit assay relative to control; format: functional; conditions: A/Puerto Rico/8/1934(H1N1); how it was run: as §5
# Influenza A virus [17] = assay: Antiviral activity against Influenza virus A/Puerto Rico/8/34 H1N1 infected in dog MDCK cells incubated for 1 hr prior to infection by hemagglutininating unit assay; format: functional, organism-based; conditions: A/Puerto Rico/8/1934(H1N1)
# How it was run: (§6)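 Timing variants, each read by HAU of virus yield from MDCK cells: PR8 stock preincubated 1 h with compound before infection; compound present only during the 1 h adsorption; or cells pretreated overnight with washout just before viral challenge.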
# Influenza A virus [18] = assay: Antiviral activity against Influenza virus A/Puerto Rico/8/34 H1N1 infected in dog MDCK cells incubated at 2 hrs post-infection measured after 24 hrs by hemagglutininating unit assay relative to control; format: functional, A/Puerto Rico/8/1934(H1N1); how it was run: as §2
# MDCK [19] = assay: Inhibition of PKC/p38MAPK-mediated nuclear-cytoplasmic viral ribonucleoprotein export in dog MDCK cells infected with Influenza virus A/Puerto Rico/8/34 H1N1 measured at 8 hrs post-infection by inmmunofluorescence; format: cell-based; conditions: Canis lupus familiaris
# How it was run: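 MDCK cells were infected with PR8 at 1 M.O.I. for single-cycle replication. At 8 h p.i. cells were fixed, permeabilized and stained with DAPI, then with anti-NP primary and FITC-conjugated secondary antibody. NP localization was assessed by fluorescence microscopy.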
# Influenza A virus [20] = assay: Antiviral activity against Influenza virus A/Puerto Rico/8/34 H1N1 infected in dog MDCK cells incubated overnight prior to infection followed by compound washout by hemagglutininating unit assay; format: functional, organism-based; conditions: A/Puerto Rico/8/1934(H1N1); how it was run: as §6
# [21] = molecular target: T1, Protein kinase C (PKC) (Homo sapiens); assay: Inhibition of PKC-mediated JNK phosphorylation in human NCI-H292 cells infected with Influenza virus A/Puerto Rico/8/34 H1N1 measured at 6 hrs post-infection by immunoblotting analysis; format: cell-based; how it was run: as §3
# MDCK [22] = assay: Cytotoxicity against dog MDCK cells assessed as modification of cell multiplication rate incubated for 24 hrs followed by compound wash out measured after 24 hrs by cell counting analysis; format: cell-based, Canis lupus familiaris; how it was run: as §4
# Influenza A virus [23] = assay: Downregulation of HA protein expression in Influenza virus A/Puerto Rico/8/34 H1N1 infected in dog MDCK cells measured at 24 hrs post-infection; format: functional, organism-based; conditions: A/Puerto Rico/8/1934(H1N1)
# How it was run: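 PR8-infected MDCK cells, untreated or treated, were lysed at 24 h. Homogenates were run on 12% gels under reducing conditions, blotted to nitrocellulose and probed with goat polyclonal anti-influenza antibodies. Densitometry was expressed as the ratio of each viral protein to actin, relative to untreated infected cells.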
Structure (SMILES),inhibition (MDCK [1]),Activity (Influenza A virus [2]),Activity (MDCK [3]),Activity (Influenza A virus [4]),inhibition [5],Activity (MDCK [6]),Activity (MDCK [7]),inhibition [8],Activity (Influenza A virus [9]),inhibition [10],Activity (Influenza A virus [11]),inhibition (MDCK [12]),Activity (MDCK [13]),inhibition [14],Activity (Influenza A virus [15]),Activity (Influenza A virus [17]),Activity (Influenza A virus [18]),inhibition (MDCK [19]),Activity (Influenza A virus [20]),inhibition [21],other results
O=C(/C=C/c1ccc(O)cc1)c1ccc(O)cc1O [ISOLIQUIRITIGENIN],Active,inactive,Active,Active,inactive,Non-toxic,Non-toxic,inactive,79%,Active,inactive,Active,Active,Active,Dose-dependent effect,inactive,79%,Active,inactive,Active,inhibition (Influenza A virus [16]): Active; Activity (MDCK [22]): Non-toxic; Activity (Influenza A virus [23]): Active
O=C1/C(=C/c2ccc(O)c(O)c2)COC/C1=C\c1ccc(O)c(O)c1,Active,inactive,Active,Active,inactive,Non-toxic,Non-toxic,inactive,79%,Active,inactive,Active,Active,Active,Dose-dependent effect,inactive,79%,Active,inactive,Active,inhibition at 20 µg/mL (Influenza A virus [16]): 75%; Activity (MDCK [22]): Non-toxic; Activity (Influenza A virus [23]): Active

# — ChEMBL document CHEMBL2146419, “Effects of polyphenol compounds on influenza A virus replication and definition of their mechanism of action” (Bioorg Med Chem, 2012)
